Statin myotox sup: suppressors of statin myotoxicity in C2C12 myotubes, primary screen, cell-based, single point, plate reader; C2C12 myotubes + simvastatin, ATP luminescence, 48 h; scaled: DMSO 0, geranylgeraniol control 100; rescue of ATP level, % at 7.49 µM; 0.78% of 330,000 active; AID 602340, 2012;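 active = mean ATP rescue above about 67%, or every replicate alone reaching that limit, limit read from the data, passing the limit was not always enough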;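 note: myotubes were challenged with 10 µM simvastatin during compound exposure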
Cneo AK release: Cryptococcus neoformans cell lysis inducers, primary screen, AK release luminescence, single concentration | C. neoformans lysis, adenylate kinase release luminescence, 4 h; normalised: neutral wells 0, clomiphene wells 100 | lysis activity, % at 15 µM | 0.2% of 360,000 active;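 active = mean lysis activity across replicates of at least 80%, whatever share of replicates individually reach that level; inactive = mean lysis activity below 80%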
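Material – Cryptococcus neoformans yeast cells · Quantity – 5 × 10^6 yeast cells/mL · Buffer or medium – YPD medium · Compound – single dose · Timing – 4 h static compound exposure, 37 °C, read 1 h post-reagent · Signal – adenylate kinase release luminescence · Read-out basis – lysis from increased AK signal · Benchmarks – Clomiphene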
Mot1-301 SUMO: yeast Mot1-301 growth rescue at high temperature, primary screen, SUMOylation pathway inhibitor project, S. cerevisiae, ATP luminescence, 38.5C; S. cerevisiae Mot1-301 growth rescue; percent above DMSO median, 100 means doubled; growth rescue, % at 18.8 µM; 1% of 320,000 active; AID 2716, 2010;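 active = every valid replicate shows activation above 250% relative to neutral control wells; inactive = the rest, any valid replicate at or below 250%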;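 note: OY570 slx delta 5 strain wells were the positive control but not used for scaling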
Yeast Mot1 SUMO: growth restoration of Mot1-301 yeast on galactose, dose response, SUMO pathway inhibitor project, whole organism, S. cerevisiae, ATP luminescence, cherry-picked samples | shares compounds with Mot1-301 SUMO | S. cerevisiae Mot1-301 galactose growth, 24 h; -100 = growth of slx-deleted rescue strain | growth activity, percent, % at 42 µM | 2,300 tested, under 10 active | AID 493004, 2010;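 active = Signal drops as the depositor expects, and the fitted half-maximal dose is no more than ten times the top valid tested dose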;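 note: more negative values mean stronger growth rescue toward the control strain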
An asterisk follows results filed as active; nt = no result given; + = active, no number; ! = not confirmed by another sample; [ ] = another dose, or the depositor's remark. Compounds with a hit are over-represented: about 1.5% of the library has one in this group of screens.

SMILES | Statin myotox sup | Cneo AK release | Mot1-301 SUMO | Yeast Mot1 SUMO
Cc1cc(C(=O)Nc2ccc3c(c2)C(=O)N(C)[C@H]2CC[C@H](CC(=O)N[C@@H](C)c4ccccc4)O[C@H]2CO3)no1 | 35.6 | 6.9 | nt | nt
CCOC(=O)C1=C[C@]2(CC)CCCN3CCc4c(n1c1ccccc41)[C@@H]32 | 2.3 | -2.9 | 617.5*! | 0.2
COc1cc2nc(CSc3ncn[nH]3)[nH]c(=O)c2cc1OC | nt | nt | 555.7* | 0.3
O=C(C[C@@H]1C[C@@H]2c3cc(NC(=O)C4CCC4)ccc3O[C@@H]2[C@@H](CO)O1)NCc1ccc2c(c1)OCO2 | -6.8 | -7.0 | nt | nt
O=C(C[C@H]1CC[C@H]2[C@@H](COC[C@H](O)CN2CCC(F)(F)F)O1)NCc1ccc(Oc2ccccc2)cc1 | -5.5 | -0.7 | nt | nt
COc1ccc(CN(C)C[C@H]2OCCCC[C@H](C)Oc3ccc(N(C)C)cc3C(=O)N([C@H](C)CO)C[C@@H]2C)cc1 | 2.4 | 7.2 | nt | nt
CN(C)CC(=O)Nc1ccc2c(c1)[C@@H]1C[C@H](CC(=O)NCCc3ccccc3)O[C@@H](CO)[C@@H]1O2 | 2.7 | 7.1 | nt | nt
COc1cc(C)c(Cl)c(C)c1S(=O)(=O)NCc1ccc2c(c1)OCO2 | -27.3 | 1.3 | 383.6* | -1.2
OC(CC1CC12c1ccccc1-c1ncccc12)(c1ccccc1)c1ccccc1 (configuration not stated) | -5.0 | 2.5 | -8.4 | nt
O=C(CC1CC1)N1CC[C@H]2[C@H](CO)Nc3ccc(-c4ccccc4)cc3[C@H]21 | 17.2 | 30.8 | nt | nt
O=C1OCCC1Sc1nnnn1-c1ccccc1 (configuration not stated) | 7.5 | -0.1 | 1.8 | nt
O=C(NCCNc1ccc(Cl)cc1[N+](=O)[O-])c1ccccc1F | -9.8 | 1.4 | 473.7* | 0.3
CCn1c(SCC(=O)c2ccc(Br)cc2)nnc1C(C)NC(=O)Cc1ccc(OC)cc1 (configuration not stated) | 3.5 | -0.2 | nt | nt
COc1ccc2oc(=O)c(C(=O)NCc3ccco3)cc2c1 | -3.2 | -0.3 | 653.8* | 0.0
C[C@H](CO)N1C[C@H](C)[C@@H](CN(C)S(C)(=O)=O)Oc2ncc(C#CC3CCCC3)cc2C1=O | 1.9 | -0.6 | nt | nt
Nc1nc(CSc2nnnn2-c2ccc(F)c(Cl)c2)nc(N2CCOCC2)n1 | nt | -0.9 | -0.4 | nt
CC(C)c1cc(N2CCOCC2)n2ncc(-c3ccccc3)c2n1 | -25.3 | -0.9 | 489.2* | 0.0
COc1ccc(S(=O)(=O)Nc2ccc3c(c2)C(=O)N([C@H](C)CO)C[C@H](C)[C@@H](CN(C)S(=O)(=O)c2c(C)noc2C)OCCCC[C@H](C)O3)cc1 | nt | 5.4 | nt | nt
O=C(CCCCCn1c(=O)[nH]c2ccsc2c1=O)NCc1ccc(F)cc1 | 120.2* | -2.8 | 883.0* | 0.4
CC(=O)N1C[C@@H]2[C@H](c3ccccc31)[C@H](CO)N2C(=O)c1ccc(F)cc1 | 2.6 | -0.5 | nt | nt
CCC1=Nc2cc(C(=O)NCc3ccco3)ccc2Sc2ccccc21 | nt | nt | 397.2* | 1.2
C/C(CC(=O)NCc1ccco1)=N\NC(=O)Cc1ccc(-c2ccccc2)cc1 | nt | nt | -19.3 | nt
CC(C)CC#Cc1cnc2c(c1)C(=O)N([C@@H](C)CO)C[C@@H](C)[C@H](CN(C)C(=O)c1cccnc1)O2 | 6.6 | -1.5 | nt | nt
COc1ccc(NC(=O)c2ccc(-n3cncn3)c([N+](=O)[O-])c2)cc1 | 0.3 | -0.4 | 900.8* | -0.6[21 µM]
Cc1ccc(S(=O)(=O)N2CCN(CC(O)COc3ccccc3)CC2)cc1 (configuration not stated) | 13.4 | 0.4 | -20.7 | nt
SMILES | Statin myotox sup | Cneo AK release | Mot1-301 SUMO | Yeast Mot1 SUMO
CC(C)C(=O)Nc1cccc(-c2nc3ncccc3o2)c1 | 4.1 | 2.3 | + | 0.7
COc1cccc(/C=N/NC(=O)CNC(=O)c2ccco2)c1O | 5.6 | nt | 400.0* | -0.6
COCC#Cc1cnc2c(c1)C(=O)N([C@H](C)CO)C[C@H](C)[C@@H](CN(C)C(=O)Nc1ccc(OC)cc1)O2 | 7.6 | -1.2 | nt | nt
Cc1ccc(-c2ccc(/C=N/NC(N)=S)o2)cc1 | nt | 63.0 | 69.1 | nt
CC(C)c1cn(CC[C@H]2CC[C@@H](NC(=O)C3CC3)[C@@H](CO)O2)nn1 | -6.0 | -16.2 | nt | nt
N#Cc1c(Cn2cncn2)nc(=O)n(-c2ccc(Cl)cc2)c1N | 0.5 | 0.2 | + | 0.3
C[C@H](CO)N1C[C@H](C)[C@@H](CN(C)C(=O)Nc2ccc3c(c2)OCO3)Oc2ccc(NC(=O)Cc3ccccc3)cc2CC1=O | 20.1 | -1.8 | nt | nt
O=C(C1CCCN(S(=O)(=O)c2cnc[nH]2)C1)N1CCN(c2ccc(Cl)cc2)CC1 (configuration not stated) | -3.8 | -2.0 | 531.8* | -0.7
O=[N+]([O-])c1nn(-c2ccc(Cl)cc2)n(O)c1=NCc1ccccc1Cl | 0.4 | nt | + | -0.8
COc1cccc(-c2cn(CC[C@H]3CC[C@@H](NC(=O)CC4CC4)[C@@H](CO)O3)nn2)c1 | 13.6 | -1.9 | nt | nt
CCOC(=O)C1=C(C)Nc2ncnn2C1/C=C/c1ccccc1 (configuration not stated) | -19.7 | -2.9 | 612.5* | 0.5
COc1ccccc1NC(=O)CSc1nc2ncccc2[nH]1 | 0.0 | 1.5 | 81.5 | nt
Nc1ccccc1-c1nc2ccccc2s1 | -12.9 | 20.7 | 52.7 | nt
CN1C(=O)c2cc(NC(=O)Cc3cccs3)ccc2OC[C@H]2O[C@@H](CC(=O)NCc3ccc(-c4ccccc4)cc3)CC[C@@H]21 | 45.4 | -1.9 | nt | nt
COc1ccccc1C#Cc1ccc([C@H]2[C@H](CO)N3CCCCN(C(=O)C4CC4)C[C@@H]23)cc1 | nt | -0.8 | nt | nt
O=C(N/N=C/c1ccc(O)cc1)NC12CC3CC(CC(C3)C1)C2 | -22.3 | -0.1 | -2.6 | nt
CNC(=O)C[C@@H]1CC[C@H]2[C@@H](COc3ccc(NC(=O)Nc4cccc(F)c4)cc3C(=O)N2C)O1 | -5.3 | -9.2 | nt | nt
CNC[C@H]1OCCCC[C@@H](C)Oc2ccc(NC(=O)Nc3ccc(F)cc3)cc2C(=O)N([C@H](C)CO)C[C@@H]1C | -2.6 | nt | nt | nt
CCN(CC)CCOc1cccc(C(C)C)c1 | 6.4 | 1.9 | 244.9 | nt
Cc1nc(N)c(Cc2ccccc2F)c(N)n1 | 5.5 | nt | 433.4* | 1.5
C[C@@H]1CN([C@H](C)CO)C(=O)c2cccc(NS(=O)(=O)c3ccccc3)c2O[C@H]1CN(C)S(=O)(=O)c1ccc(Cl)cc1 | -0.3 | 0.2 | nt | nt
CNC[C@H]1OCCCC[C@H](C)Oc2ccc(NC(=O)Nc3ccccc3)cc2C(=O)N([C@H](C)CO)C[C@@H]1C | 25.6 | 1.8 | nt | nt
CCOc1ccc(C(=O)NCCc2cnc[nH]2)cc1OCC | -0.4 | 0.2 | 2.6 | nt
CO[C@H](CN(C)Cc1cc(F)ccc1F)[C@@H](C)CN(C(=O)Nc1ccc(F)cc1)[C@@H](C)CO | -3.6 | 0.7 | nt | nt
CC1Cc2ccccc2N1C(=O)CNc1cccc(S(=O)(=O)N2CCCC2)c1 (configuration not stated) | -0.2 | 0.6 | + | -0.4
Cc1ccc(S(=O)(=O)NCCc2ccncc2)cc1 | nt | -1.2 | -8.1 | nt

High-throughput results (PubChem BioAssay)
